In ChEMBL document CHEMBL1148893, “Nodulisporic acids D-F: structure, biological activities, and biogenetic relationships” (J Nat Prod, 2004):

Columns and labels:
[1] = Displacement of [35S]nodulisporic amide from Glutamate gated chloride channel alpha subunit/GABA gated chloride channel subunit Rdl in Drosophila melanogaster head membrane
In short: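 Competition binding against [35S]nodulisporic amide (10 pM ligand) on Drosophila melanogaster head membranes. Compounds prepared as 20 mM DMSO stocks, tested from 10 µM down to 10 pM (0.1 pM for potent ones) in 0.5 log steps, in triplicate. Each compound assayed at least twice; IC50 reported as geometric mean. Where label recovery increased, the highest concentration without "precipitation" is reported instead.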

Ctenocephalides felis = assay: Insecticidal activity against Ctenocephalides felis by artificial membrane feeding assay; format: functional
In short: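 Ex-vivo artificial membrane feeding assay, 20-25 cat fleas per titration level; compounds dissolved or suspended in bovine blood fed to fleas. LD90 taken as the concentration killing >90% of fleas.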

| Structure (SMILES) | IC50 [1] | LD90 (Ctenocephalides felis) |
| --- | --- | --- |
| COC(=O)/C(C)=C/C=C/[C@]1(C)[C@@H](O)CC[C@@]2(C)[C@H]1CC[C@H]1Cc3c([nH]c4cc5c(cc34)C3=CC(C)(C)OC(C)(C)[C@H]3C5)[C@@]12C [NODULISPORIC ACID D METHYL ESTER] | > 0.1 µM | – |
| C=C(C)[C@H]1C(=O)c2c3c(cc4c5c(n1c24)[C@@]1(C)C(CC[C@H]2[C@](C)(/C=C/C=C(\C)C(=O)O)[C@@H](O)CC[C@@]21C)C5)C1=CC(C)(C)OC(C)(C)C1[C@@H]3O (stereo not given in full) [NOD ACID A] | 0.00027 µM | 1.5 µM |
| C/C(=C\[C@@H]1C[C@@]2(C)[C@@H]3CC[C@H]4Cc5c([nH]c6cc7c(cc56)C5=CC(C)(C)OC(C)(C)[C@H]5C7)[C@]4(C)[C@@]3(C)CC[C@]2(O)O1)C(=O)O [NODULISPORIC ACID D1] | > 10 µM | – |
| C=C(C)[C@H]1C(=O)c2c3c(cc4c5c(n1c24)[C@@]1(C)[C@@H](CC[C@H]2[C@](C)(CC/C=C(\C)C(=O)O)[C@@H](O)CC[C@@]21C)C5)C1=CC(C)(C)OC(C)(C)[C@H]1[C@@H]3O [NODULISPORIC ACID A4] | 0.0024 µM | 14.7 µM |
| C=C(C)[C@H]1C(=O)c2c3c(cc4c5c(n1c24)[C@@]1(C)[C@@H](CC[C@@H]2[C@]1(C)CC[C@]1(O)O[C@H](/C=C(\C)C(=O)O)C[C@@]21C)C5)C1=CC(C)(C)OC(C)(C)[C@H]1[C@@H]3O [NODULISPORIC ACID A1] | 0.0105 µM | 7.3 µM |
| COC(=O)[C@@H](C)[C@@H](O)[C@@H]1C[C@@]2(C)[C@@H]3CC[C@H]4Cc5c([nH]c6cc7c(cc56)C5=CC(C)(C)OC(C)(C)[C@H]5C7)[C@]4(C)[C@@]3(C)CC[C@]2(O)O1 [NODULISPORIC ACID D2 METHYL ESTER] | > 10 µM | – |
| C/C(=C\C=C\[C@]1(C)[C@@H](O)CC[C@@]2(C)[C@H]1CC[C@H]1Cc3c([nH]c4cc5c(cc34)C3=CC(C)(C)OC(C)(C)[C@H]3C5)[C@@]12C)C(=O)O [NODULISPORIC ACID] | > 1 µM | 92.6 µM |
| CC(C)=CCc1c2c(cc3c4c([nH]c13)[C@@]1(C)[C@@H](CC[C@H]3[C@](C)(/C=C/C=C(\C)C(=O)O)[C@@H](O)CC[C@@]31C)C4)C1=CC(C)(C)OC(C)(C)[C@H]1[C@@H]2O [NODULISPORIC ACID C] | 0.0052 µM | 15 µM |
| CC(C)=CCc1c2c(cc3c4c([nH]c13)[C@@]1(C)[C@@H](CC[C@H]3[C@](C)(CC/C=C(\C)C(=O)O)[C@@H](O)CC[C@@]31C)C4)C1=CC(C)(C)OC(C)(C)C1=C2 | > 0.1 µM | 15.3 µM |
| CC(C)=CCc1c2c(cc3c4c([nH]c13)[C@@]1(C)[C@@H](CC[C@@H]3[C@]1(C)CC[C@]1(O)O[C@H](/C=C(\C)C(=O)O)C[C@@]31C)C4)C1=CC(C)(C)OC(C)(C)[C@H]1[C@@H]2O [NODULISPORIC ACID C1] | 0.0523 µM | >146.2 µM |
| COC(=O)/C(C)=C/CC[C@]1(C)[C@@H](O)CC[C@@]2(C)[C@H]1CC[C@H]1Cc3c([nH]c4cc(CC=C(C)C)c(CC=C(C)C)cc34)[C@@]12C | > 0.1 µM | – |
| CC(C)=CCc1c2c(cc3c4c([nH]c13)[C@@]1(C)[C@@H](CC[C@@H]3[C@]1(C)CC[C@]1(O)O[C@H]([C@H](O)[C@H](C)C(=O)O)C[C@@]31C)C4)C1=CC(C)(C)OC(C)(C)[C@H]1[C@@H]2O [NODULISPORIC ACID C2] | 0.0715 µM | >142.5 µM |
| C=C(C)[C@H]1Cc2c3c(cc4c5c(n1c24)[C@@]1(C)[C@@H](CC[C@@H]2[C@]1(C)CC[C@]1(O)O[C@H](/C=C(\C)C(=O)O)C[C@@]21C)C5)C1=CC(C)(C)OC(C)(C)[C@H]1[C@@H]3O [NODULISPORIC ACID B1] | 0.121 µM | >147.7 µM |
| C[C@H](C(=O)O)[C@@H](O)[C@@H]1C[C@@]2(C)[C@@H]3CC[C@H]4Cc5c([nH]c6cc7c(cc56)C5=CC(C)(C)OC(C)(C)[C@H]5C7)[C@]4(C)[C@@]3(C)CC[C@]2(O)O1 [NODULISPORIC ACID D2] | 0.0221 µM | – |
| C=C(C)[C@H]1C(=O)c2c3c(cc4c5c(n1c24)[C@@]1(C)[C@@H](CC[C@H]2[C@](C)(/C=C/C=C(\C)C(=O)OC)[C@@H](O)CC[C@@]21C)C5)C1=CC(C)(C)OC(C)(C)[C@H]1[C@@H]3O | 0.00043 µM | 14.4 µM |
| CC(C)=CCc1cc2[nH]c3c(c2cc1CC=C(C)C)C[C@@H]1CC[C@H]2[C@](C)(CC/C=C(\C)C(=O)O)[C@@H](O)CC[C@]2(C)[C@@]31C | 2.14 µM | – |
| C=C(C)[C@H]1Cc2c3c(cc4c5c(n1c24)[C@@]1(C)[C@@H](CC[C@@H]2[C@]1(C)CC[C@]1(O)O[C@H]([C@H](O)[C@H](C)C(=O)O)C[C@@]21C)C5)C1=CC(C)(C)OC(C)(C)[C@H]1[C@@H]3O [NODULISPORIC ACID B2] | 0.101 µM | >142.9 µM |
| C=C(C)[C@H]1C(=O)c2c3c(cc4c5c(n1c24)[C@@]1(C)[C@@H](CC[C@H]2[C@](C)(CC/C=C(\C)C(=O)O)[C@@H](O)CC[C@@]21C)C5)C1=CC(C)(C)OC(C)(C)C1=C3 | 0.023 µM | >15.1 µM |
| COC(=O)/C(C)=C/[C@@H]1C[C@@]2(C)[C@@H]3CC[C@H]4Cc5c([nH]c6cc7c(cc56)C5=CC(C)(C)OC(C)(C)[C@H]5C7)[C@]4(C)[C@@]3(C)CC[C@]2(O)O1 [NODULISPORIC ACID D1 METHYL ESTER] | > 0.1 µM | – |
| C=C(C)[C@H]1Cc2c3c(cc4c5c(n1c24)[C@@]1(C)[C@@H](CC[C@H]2[C@](C)(/C=C/C=C(\C)C(=O)O)[C@@H](O)CC[C@@]21C)C5)C1=CC(C)(C)OC(C)(C)[C@H]1[C@@H]3O [NODULISPORIC ACIDS B] | 0.0174 µM | 150 µM |
| C/C(=C\CC[C@]1(C)[C@@H](O)CC[C@@]2(C)[C@H]1CC[C@H]1Cc3c([nH]c4ccccc34)[C@@]12C)C(=O)O [NODULISPORIC ACID F] | > 10 µM | 45.9 µM |
| C=C(C)[C@H]1Cc2c3c(cc4c5c(n1c24)[C@@]1(C)[C@@H](CC[C@H]2[C@](C)(/C=C/C=C(\C)C(=O)OC)[C@@H](O)CC[C@@]21C)C5)C1=CC(C)(C)OC(C)(C)[C@H]1[C@@H]3O | 0.0026 µM | 147.1 µM |
| C=C(C)[C@H]1C(=O)c2c3c(cc4c5c(n1c24)[C@@]1(C)[C@@H](CC[C@@H]2[C@]1(C)CC[C@]1(O)O[C@H]([C@H](O)[C@H](C)C(=O)O)C[C@@]21C)C5)C1=CC(C)(C)OC(C)(C)[C@H]1[C@@H]3O [NODULISPORIC ACID A12] | 0.07 µM | 14 µM |
| C/C(=C\C=C\[C@]1(C)C(=O)CC[C@@]2(C)[C@H]1CC[C@H]1Cc3c([nH]c4cc5c(cc34)C3=CC(C)(C)OC(C)(C)[C@H]3C5)[C@@]12C)C(=O)O [NODULISPORIC ACID D3] | > 1 µM | – |
